# Reference: article PMC3868989 (Pharmaceutical research, 2012)
# Columns and labels:
# [1] = Water solubility study of CDF and CDF-β-cyclodextrin complexes; format: physicochemical; details: distilled water, ambient temperature, shaken 2 h, UV 365 nm
# Method in brief: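 The complex was made by kneading the components at 2:1 molar ratio in alcohol/water for 1 h. It was dried at 45°C for 24 h, powdered and sieved (#80). Excess test compound or complex was dispersed in 25 ml distilled water and shaken 2 h at ambient temperature to equilibrium. Solutions were passed through a 0.22-μm filter and diluted with methanol. Absorbance was read at 365 nm.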
# [2] = test system: pancreatic cancer cells BxPC-3; assay: MTT cell growth assay, BxPC-3; format: cell-based; details: BxPC-3 cells, 72 h treatment
# Method in brief: (§1)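 Cells grown at 37°C under humidified 5% CO2. BxPC-3 and MDA-MB-231 were in DMEM with 10% FBS, and PC3 was in RPMI with 10% FBS. Lines were STR-authenticated. Cells were seeded in 96-well plates and dosed 24 h after seeding. After 72 h, MTT 0.5 mg/ml was added for 2 h at 37°C. Medium was replaced with DMSO for 30 min at room temperature before reading absorbance. Eight replicate wells per treatment; each experiment run at least three times.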
# [3] = test system: breast cancer cells MDA-MB-231; assay: MTT cell growth assay, MDA-MB-231; format: cell-based; details: MDA-MB-231 cells, 72 h treatment
# Method in brief: as §1
# [4] = test system: prostate cancer cells PC3; assay: MTT cell growth assay, PC3; format: cell-based; details: 72 h treatment
# Method in brief: as §1
# [5] = Pharmacokinetics and tissue distribution; format: in vivo; details: mice, single i.v. dose CDF 5.0 mg/mice, at 2 h
# Method in brief: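 Female ICR-SCID mice, 8–10 weeks old, were starved overnight. Each received a single i.v. dose: test compound 5.0 mg/mouse, or its β-cyclodextrin 1:2 complex at 12.5 mg/mouse (5.0 mg equivalent). Vehicle was 1:1 ethanol/polysorbate 80 diluted tenfold with 5% glucose. About 200 μL blood was taken by cardiac puncture for serum. Pancreas was PBS-washed, blotted and weighed. Samples were stored at −80°C and quantified by validated LC-MS/MS.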
# [6] = Phase solubility analysis; format: physicochemical; details: in presence of β-cyclodextrin 0-20 mM, water, 30 ± 2°C, 72 h
# [7] = pancreas of mice; cited from earlier work
structure (smiles),measurement,setting,value
"COc1cc(/C=C/C(=O)C(=Cc2ccc(F)c(F)c2)C(=O)/C=C/c2ccc(O)c(OC)c2)ccc1O [CDF, 3,4-difluorobenzo curcumin]",water solubility,[1],14 µg/mL
same,IC50,[2],350 nM
same,IC50,[3],325 nM
same,IC50,[4],260 nM
same,concentration in pancreas,[5],~ 300 ng/g
same,concentration in serum,[5],~ 6 ng/ml
same,phase solubility diagram type,[6],AN type
same,levels in pancreas relative to curcumin,[7],10 times
